In PMC5470083 (Molecular imaging, 2016):
Where two headings read alike, the source gives them in different places. Marks after values point to notes of the source that are not given here.

Key:
NFTs = details: autoradiography on human AD brain tissue sections; ref [8],[11]; cited from earlier work
tau (NFTs) [1] = target: T1, tau (NFTs) (Homo sapiens, UniProt P10636); type: binding; details: 1 µmol/L compound, human AD slices, n = 3
Target sequence in this assay (P10636 623-708 limits assumed): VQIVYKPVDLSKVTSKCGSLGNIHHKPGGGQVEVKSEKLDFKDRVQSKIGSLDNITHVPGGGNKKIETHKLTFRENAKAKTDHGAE

tau (NFTs) [2] = target: T1, tau (NFTs); type: binding
Target sequence in this assay (P10636 623-695 limits assumed): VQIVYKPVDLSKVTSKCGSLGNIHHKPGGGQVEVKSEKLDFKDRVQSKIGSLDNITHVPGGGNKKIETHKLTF

amyloid plaques = amyloid plaques (Homo sapiens, UniProt P05067); type: binding
[3] = Perfused brain radiometabolite analysis; type: in vivo, mouse; details: normal mice
Aβ = Aβ (Homo sapiens, UniProt P05067); assay: In vitro autoradiography binding inhibition of [11C]PiB on human AD brain slices
[4] = Plasma radiometabolite analysis; type: in vivo, mouse; details: normal mice
Procedure, shortened: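 NMRI mice under isoflurane (2.5% in O2) received about 3.7 MBq of 18F-labelled tracer via a lateral tail vein. They were decapitated at 2, 10, 30 or 60 min PI (n = 3/time point). EDTA blood was kept on ice and spun at 2330 ×g for 10 min. Plasma (0.5 mL) was spiked with 10 µg authentic unlabelled compound and run on C18 HPLC. Fractions were γ-counted for % intact tracer, reported as mean ± SD.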

[5] = Biodistribution in normal NMRI mice; type: in vivo, mouse; details: for %ID/g Blood / %ID/g Bone / %ID/g Brain / %ID/g Cerebellum / %ID/g Cerebrum / %ID/g Heart / %ID/g Kidneys / %ID/g Liver / %ID/g Lungs / %ID/g Muscle / %ID/g Pancreas / %ID/g Spleen: iv
Procedure, shortened: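 Healthy male NMRI mice (30-40 g) under 2.5% isoflurane in O2 received about 0.9 MBq of 18F-labelled tracer by tail vein. They were decapitated at 2, 10, 30 and 60 min PI (n = 4/time point). Blood and organs were weighed and γ-counted. Blood, bone and muscle were taken as 7%, 12% and 40% of body mass. Blood clearance was calculated as the 2 min to 60 min activity ratio.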

PHF tau = PHF tau (Homo sapiens, UniProt P10636); type: binding
Aβ fibrils = details: read-out: Ki for Aβ fibrils; reported values; ref [3],[13]; cited from earlier work
[6] = read-out: % Block ± SD of tracer binding

Sequence of Aβ (P05067 672-711 limits assumed): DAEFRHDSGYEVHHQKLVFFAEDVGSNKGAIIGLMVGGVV
Sequence of PHF tau (P10636 623-695 limits assumed): as the sequence (P10636 623-695 limits assumed) above
Sequence of amyloid plaques (P05067 672-711 limits assumed): as the sequence (P05067 672-711 limits assumed) above

SMILES: FCCC1CCN(c2ccn3c(n2)nc2ccccc23)CC1 [T808, 2-[4-(2-fluoroethyl)piperidin-1-yl]pyrimido[1,2-a]benzimidazole]
- Kd (NFTs): 22 nM
- fold higher binding affinity for NFTs over Aβ (NFTs): 27 fold
- % Block ± SD of tracer binding (tau (NFTs) [1]; tracer 7 nmol/L [18F]T808): 89 ± 0.0%
- % Block ± SD of tracer binding (tau (NFTs) [2]; 1 µmol/L compound, tracer 28 nmol/L [18F]T807, human AD slices, n = 3): 90 ± 10^b %
- inhibition at 1 µM (tau (NFTs) [2]; [6]): 90%
- Ki (amyloid plaques): > 4400 nM
- Mean % ± SD of intact tracer, perfused brain ([3]; 10 min after injection, n = 3): 88 ± 2%
- Mean % ± SD of intact tracer, perfused brain ([3]; 10 min after injection, n = 3, listed as [^18F]T808): 88%
- Mean % ± SD of intact tracer, perfused brain ([3]; 60 min after injection, n = 3): 34 ± 10%
- Mean % ± SD of intact tracer, perfused brain ([3]; 60 min after injection, n = 3, listed as [^18F]T808): 34%
- % Block ± SD of tracer binding (Aβ; 1 µmol/L compound, tracer 66 nmol/L [11C]PiB, human AD slices, n = 3): 17 ± 0.0%
- inhibition at 1 µM (Aβ; [6]): 17%
- inhibition at 1 µM (Aβ; read-out: Inhibition of [11C]PiB binding, summary statements): < 17%
- Mean % ± SD of intact tracer, plasma ([4]; 2 min after injection, n = 3): 65 ± 8%
- Mean % ± SD of intact tracer, plasma ([4]; 2 min after injection, n = 3, listed as [^18F]T808): 65%
- Mean % ± SD of intact tracer, plasma ([4]; 10 min after injection, n = 3): 34 ± 3%
- Mean % ± SD of intact tracer, plasma ([4]; 30 min after injection, n = 3): 29 ± 3%
- Mean % ± SD of intact tracer, plasma ([4]; 30 min after injection, n = 3, listed as [^18F]T808): 29%
- Mean % ± SD of intact tracer, plasma ([4]; 60 min after injection, n = 3): 26 ± 12%
- %ID/g Blood ([5]; blood, 2 min PI): 1.8 ± 0.1 %ID/g
- 2/60 min activity ratio Blood (clearance from blood) ([5]; blood, 2 min to 60 min activity ratio): 2.7
- %ID/g Blood ([5]; blood, 10 min PI): 2.0 ± 0.2 %ID/g
- %ID/g Blood ([5]; blood, 30 min PI): 1.5 ± 0.1 %ID/g
- %ID/g Blood ([5]; blood, 60 min PI): 0.7 ± 0.1 %ID/g
- %ID/g Bone ([5]; 2 min PI): 2.6 ± 0.6 %ID/g
- %ID/g Bone ([5]; 10 min PI): 4.2 ± 0.6 %ID/g
- %ID/g Bone ([5]; 60 min PI): 9.2 ± 6.1 %ID/g
- %ID/g Brain ([5]; brain, 2 min PI): 4.9 ± 0.5 %ID/g
- 2/60 min activity ratio Brain ([5]; brain, 2 min to 60 min activity ratio): 18.2
- %ID/g Brain ([5]; brain, 10 min PI): 0.9 ± 0.3 %ID/g
- %ID/g Brain ([5]; brain, 30 min PI): 0.4 ± 0.0 %ID/g
- %ID/g Brain ([5]; brain, 60 min PI): 0.3 ± 0.0 %ID/g
- %ID/g Cerebellum ([5]; 2 min PI): 5.2 ± 0.5 %ID/g
- %ID/g Cerebellum ([5]; 10 min PI): 1.0 ± 0.6 %ID/g
- %ID/g Cerebellum ([5]; 30 min PI): 0.6 ± 0.1 %ID/g
- %ID/g Cerebellum ([5]; 60 min PI): 0.5 ± 0.2 %ID/g
- %ID/g Cerebrum ([5]; 2 min PI): 4.9 ± 0.5 %ID/g
- %ID/g Cerebrum ([5]; 10 min PI): 1.0 ± 0.1 %ID/g
- %ID/g Cerebrum ([5]; 30 min PI): 0.4 ± 0.0 %ID/g
- %ID/g Cerebrum ([5]; 60 min PI): 0.2 ± 0.0 %ID/g
- %ID/g Heart ([5]; 2 min PI): 3.2 ± 0.4 %ID/g
- %ID/g Heart ([5]; 10 min PI): 2.3 ± 0.3 %ID/g
- %ID/g Heart ([5]; 30 min PI): 1.7 ± 0.0 %ID/g
- %ID/g Heart ([5]; 60 min PI): 0.8 ± 0.1 %ID/g
- %ID/g Kidneys ([5]; 2 min PI): 26.3 ± 1.7 %ID/g
- %ID/g Kidneys ([5]; 10 min PI): 12.7 ± 1.7 %ID/g
- %ID/g Kidneys ([5]; 30 min PI): 9.2 ± 2.3 %ID/g
- %ID/g Kidneys ([5]; 60 min PI): 3.6 ± 1.7 %ID/g
- %ID/g Liver ([5]; 2 min PI): 11.8 ± 2.4 %ID/g
- %ID/g Liver ([5]; 10 min PI): 15.1 ± 1.6 %ID/g
- %ID/g Liver ([5]; 30 min PI): 8.3 ± 1.2 %ID/g
- %ID/g Liver ([5]; 60 min PI): 4.2 ± 0.7 %ID/g
- %ID/g Lungs ([5]; 2 min PI): 4.8 ± 0.6 %ID/g
- %ID/g Lungs ([5]; 10 min PI): 3.0 ± 0.3 %ID/g
- %ID/g Lungs ([5]; 30 min PI): 1.8 ± 0.2 %ID/g
- %ID/g Lungs ([5]; 60 min PI): 0.9 ± 0.2 %ID/g
- %ID/g Muscle ([5]; 2 min PI): 1.5 ± 0.5 %ID/g
- %ID/g Muscle ([5]; 10 min PI): 1.0 ± 0.2 %ID/g
- %ID/g Muscle ([5]; 30 min PI): 0.8 ± 0.1 %ID/g
- %ID/g Muscle ([5]; 60 min PI): 3.5 ± 5.5 %ID/g
- %ID/g Pancreas ([5]; 2 min PI): 7.3 ± 2.4 %ID/g
- %ID/g Pancreas ([5]; 10 min PI): 4.0 ± 2.0 %ID/g
- %ID/g Pancreas ([5]; 30 min PI): 2.2 ± 0.5 %ID/g
- %ID/g Pancreas ([5]; 60 min PI): 1.2 ± 0.3 %ID/g
- %ID/g Spleen ([5]; 2 min PI): 16.6 ± 6.7 %ID/g
- %ID/g Spleen ([5]; 10 min PI): 4.9 ± 0.6 %ID/g
- %ID/g Spleen ([5]; 30 min PI): 2.4 ± 0.4 %ID/g
- %ID/g Spleen ([5]; 60 min PI): 1.3 ± 0.3 %ID/g
- Ki (PHF tau): 9.4 nM

SMILES: CNc1ccc(-c2ccc3ccccc3n2)cc1 [BF-158, N-Methyl-4-(quinolin-2-yl)benzenamine]
- Ki (Aβ fibrils): > 5000 nM
- % Block ± SD of tracer binding (tau (NFTs) [1]; tracer 40 nmol/L [18F]T808): 93 ± 0.0%
